Screening results from PubChem.
In the library only some 1% were active in any assay of this set; here they are far more common.
Yeast eIF2B – eIF2B (yeast) activity modulation; S. cerevisiae eIF2B-epsilon R284H, GCN4-lacZ luminescence; inhibition, % at 25 µM (by protocol); 0.91% of 27,000 active; AID 688;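 active = mutant luminescence inhibited past about 50% while wild type luminescence and mutant growth stay under set limits, limit read from the data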
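System: Yeast eIF2B-epsilon R284H mutant carrying GCN4–beta-galactosidase fusion | Read-out basis: Percent inhibition, luminescence and growth | Compound: 25 µM single dose | Times: 16 h at 30 °C exposure | Measured by: Luminescence and A595 | Buffer or medium: YPD medium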
Yeast tox – Compounds toxic to wild-type S. cerevisiae growth. A595 turbidity, 16 h. 0.3% of 30,000 active. growth inhibition, % at 25 µM (by protocol);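 active = mutant and wild-type yeast strains alike exhibit over 30% growth inhibition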;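 also: 0% = untreated cell controls and 100% = YPD media blanks without cells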
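System – wild-type and eIF2Bepsilon-R284H mutant S. cerevisiae, screened separately · Measured by – absorbance at 595 nm (turbidity) · Timing – 16 h compound exposure during growth at 30 °C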
The depositor's hits bear a star.

Screening C=CCOC(=O)C1=C(C)NC(SC)=C(C#N)C1c1cccs1 (stereo unspecified) returned Yeast eIF2B 10 and Yeast tox 9.
`Cc1cccnc1Nc1nc(-c2ccc(O)cc2)cs1` gave Yeast tox 36*.
For CC(C)OC(=O)CCc1nc2ccccc2[nH]c1=O the results were Yeast eIF2B 61* and Yeast tox 2.
`Cc1ccc(S(=O)(=O)NCC2CCC(C(=O)NCCCOC(C)C)CC2)cc1` (stereo unspecified) gave Yeast eIF2B 12 and Yeast tox 8.
`CCOC(=O)CSc1nc2sc3c(c2c(=O)n1C1CCCCC1)CCN(C)C3` gave Yeast eIF2B 16 and Yeast tox -14.
Screening CCOCCCNC(=O)C1CCN(c2cc(C)nc3c(-c4ccc(OC)c(OC)c4)c(C)nn23)CC1 returned Yeast eIF2B 63* and Yeast tox -12.
Screening O=C(C1CCN(S(=O)(=O)c2ccccc2)CC1)N1CCOCC1 returned Yeast eIF2B 19 and Yeast tox 7.
CC(NC(=O)C1CCCCC1)C(=O)NC1=NCCS1 (stereo unspecified) was read as Yeast eIF2B 8 and Yeast tox 15.
Screening COc1cccc(C2NC(CC(C)C)(C(=O)O)C3C(=O)N(Cc4ccccc4)C(=O)C23)c1O (stereo unspecified) returned Yeast eIF2B 52* and Yeast tox 18.
COc1ccc(OC)c(C2=Nn3c(nnc3-c3cccc(OC(C)C)c3)SC2)c1 was read as Yeast eIF2B 60* and Yeast tox -21.
`COC(=O)C1(Cc2ccccc2)NC(c2ccccc2C)C2C(=O)N(c3ccc4c(c3)OCO4)C(=O)C21` (stereo unspecified) gave Yeast eIF2B 22 and Yeast tox -18.
`CCC(C)c1ccc(OCCCCN2CCOCC2)cc1` (stereo unspecified) gave Yeast eIF2B 20 and Yeast tox 12.
For CC(Cc1ccccc1)NC(=O)CSc1nc2nc3c(cc2c(=O)n1-c1ccccc1)COC(C)(C)C3 (stereo unspecified) the results were Yeast eIF2B -10 and Yeast tox -3.
For O=C1CC(N2CCCc3ccccc32)C(=O)N1c1ccccc1Cl (stereo unspecified) the results were Yeast eIF2B 24 and Yeast tox 11.
`CN(CC(=O)O/N=C(\N)c1ccc([N+](=O)[O-])cc1)S(=O)(=O)c1ccc2ccccc2c1` gave Yeast eIF2B 13 and Yeast tox 12.
Screening CN(C)CCN1C(=O)C(O)=C(C(=O)c2cc3ccccc3o2)C1c1ccccn1 (stereo unspecified) returned Yeast eIF2B -44 and Yeast tox -12.
For CCN(CC)c1ccc(-c2nnc(SCC(=O)Nc3ccccc3C#N)n2-c2ccccc2)cc1 the results were Yeast eIF2B -12 and Yeast tox 10.
For Cc1c(C(=O)N2CCN(c3ccccc3F)CC2)sc2nc(-c3ccccc3)cn12 the results were Yeast eIF2B 60* and Yeast tox 11.
Screening O=[N+]([O-])c1cc(Cl)cc(C2=NCCN2)c1 returned Yeast tox 20.
Cn1c(SCC(=O)c2ccccc2)nnc1-c1cccc(N)c1 was read as Yeast tox 6.
For Cc1cccc(-c2nnc(NC(=O)c3ccc(Cl)cc3)o2)c1 the results were Yeast eIF2B 17 and Yeast tox 57*.
Screening COc1cc(OC)c(-c2nn3c(-c4ccncc4)nnc3s2)cc1OC returned Yeast eIF2B -1 and Yeast tox -27.
For Cc1nc(N2CCN(c3ccccc3)CC2)c2c3c(sc2n1)CCC3 the results were Yeast eIF2B -3 and Yeast tox 0.
CC1(C)NC(=O)N(CCOCCOc2c(Cl)cc(Cl)cc2Cl)C1=O was read as Yeast eIF2B 18 and Yeast tox 8.
Screening CC1(C)CC(=O)c2cc(OCC(=O)NCCCN3CCN(c4ccccc4F)CC3)ccc2O1 returned Yeast eIF2B 52* and Yeast tox -17.
For CCn1c(NCc2cccc(OC)c2OC)nc2ccccc21 the results were Yeast eIF2B 18 and Yeast tox 5.
For CCOC(=O)CSc1nc2ccccc2n1CC(=O)NC(C)(C)C the results were Yeast eIF2B 18 and Yeast tox 15.
For Cc1cc2c(cc1C)CSC(c1ccc3ccccc3c1O)SC2 the results were Yeast tox -36.
Screening O=C(CCC1=NS(=O)(=O)c2ccccc2N1)NC1CCCCCCC1 returned Yeast eIF2B 22 and Yeast tox -6.
Screening CCOC(=O)N1CCN(C(=O)c2ccc(N3CCCC3=O)cc2)CC1 returned Yeast eIF2B 56* and Yeast tox 1.
For CC(=O)Nc1ccc(C(=O)NC2CCCC2)cc1 the results were Yeast eIF2B 51* and Yeast tox -23.
`CCC(CC)C(=O)NC12CC3CC(CC(C3)C1)C2` gave Yeast eIF2B 28 and Yeast tox -7.
`COc1ccc(N/N=C(/N=Nc2nc(C)cc(=O)[nH]2)c2ccccc2)cc1` gave Yeast eIF2B 13 and Yeast tox -27.
For CC(C)c1ccccc1NC(=O)c1cccc(NC(=O)c2ccccc2)c1 the results were Yeast eIF2B 10 and Yeast tox 0.
Cc1ccc(-c2nc3cc(C)ccc3o2)cc1 was read as Yeast eIF2B 15 and Yeast tox 2.
`CN1CCN(C(=O)CSc2nc(-c3ccncc3)ccc2C#N)CC1` gave Yeast eIF2B 71* and Yeast tox 12.
CN1C(=O)CC2(CC(=O)N(Cc3ccccc3)C2)C1=O (stereo unspecified) was read as Yeast eIF2B 61*.
Screening CCOc1ccc(-c2[nH]ncc2Oc2cccc(OC)c2)c(O)c1 returned Yeast eIF2B -1 and Yeast tox 6.
`CC1=CC(=O)C=C(C)C1=NOS(=O)(=O)c1ccccc1` gave Yeast tox 77*.
`COc1ccc(OCC(=O)NCc2cccnc2)cc1` gave Yeast eIF2B 12.
Cc1ccc(S(=O)(=O)Oc2ccc(C(c3c(C)[nH][nH]c3=O)c3c(C)[nH][nH]c3=O)cc2)cc1 was read as Yeast eIF2B 20 and Yeast tox 30.
For Nc1nnc(SCc2ccc(F)cc2)n1-c1ccccc1 the results were Yeast eIF2B 15 and Yeast tox -4.
Screening COC(=O)CSc1nnc2n(-c3ccc(OC)cc3)c(=O)c3c4c(sc3n12)CCCCC4 returned Yeast eIF2B 74* and Yeast tox 1.
C=CCOC(=O)C1=C(C)Nc2nc3ccccc3n2C1c1ccncc1 (stereo unspecified) was read as Yeast eIF2B 63* and Yeast tox -18.
O=C(Nc1cccnc1)c1cc2nc(C3CC3)cc(C(F)(F)F)n2n1 was read as Yeast eIF2B -1 and Yeast tox 4.
For CC(CC(=O)Nc1nc2ccccc2[nH]1)c1ccccc1 (stereo unspecified) the results were Yeast eIF2B 1 and Yeast tox 14.
`COc1cccc(-c2nnc(-c3ccc(C(F)(F)F)cc3)o2)c1` gave Yeast eIF2B -30 and Yeast tox -3.
Cc1ccc2nc(-c3cccnc3)oc2c1 was read as Yeast eIF2B 53* and Yeast tox -4.
